Measured values taken from ChEMBL document CHEMBL3414496, “Synthesis and biological evaluation of novel 2-heteroarylimino-1,3-thiazolidin-4-ones as potential anti-tumor agents” (Eur J Med Chem, 2015).
Calls of active or inactive are those of the source. No cut-off for these calls is given here.

What was measured:
[1] = test system: HT-29; assay: Induction of HO1 expression in human HT-29 cells at 6.4 uM after 6 hrs by Western blotting method; assay type: functional
In short: (§1)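 HT29 whole-cell lysates in Hepes/KOH pH 7.5 with EDTA, KCl, NP40, DTT, protease inhibitors; 50 µg protein on 10–15% SDS-PAGE, nitrocellulose, overnight 4°C primary antibody (GCL 1:500, HO-1 1:1000), HRP secondary, chemiluminescence. Bands normalized to GAPDH (1:10 000), DMSO ratio set at 1.00; representative of three independent experiments.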

[2] = test system: HT-29; assay: Induction of HO1 expression in human HT-29 cells at 6.4 uM after 24 hrs by Western blotting method; assay type: functional; in short: as §1
[3] = test system: HT-29; assay: Induction of GCL expression in human HT-29 cells at 6.4 uM after 4 hrs by Western blotting method; assay type: functional; in short: as §1
[4] = test system: HT-29; assay: Induction of HO1 expression in human HT-29 cells at 6.4 uM after 2 hrs by Western blotting method; assay type: functional; in short: as §1
[5] = test system: HT-29; assay: Induction of NQO1 expression in human HT-29 cells at 6.4 uM after 6 hrs by Western blotting method; assay type: functional
In short: (§2)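 Whole-cell lysates from treated HT29 cells in pH 7.5 Hepes/KOH buffer with EDTA, KCl, Igepal, DTT and protease inhibitors. 50 µg protein run on 10-15% SDS-PAGE and transferred to nitrocellulose. Probed overnight at 4°C with anti-HO-1 (1:1 000), anti-NQO1 (1:1 000) or anti-GCL (1:500), then HRP secondary for 45 min and chemiluminescence. Bands normalized to GAPDH (1:10 000), with the DMSO ratio set to 1.00. Representative of three experiments.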

[6] = test system: HT-29; assay: Induction of NQO1 expression in human HT-29 cells at 6.4 uM after 4 hrs by Western blotting method; assay type: functional; in short: as §2
[7] = test system: HT-29; assay: Induction of NQO1 expression in human HT-29 cells at 6.4 uM after 24 hrs by Western blotting method; assay type: functional; in short: as §2
[8] = test system: HT-29; assay: Induction of NQO1 expression in human HT-29 cells at 10 uM after 24 hrs by Western blotting method; assay type: functional; in short: as §2
[9] = test system: HT-29; assay: Induction of GCL expression in human HT-29 cells at 10 uM after 6 hrs by Western blotting method; assay type: functional; in short: as §1
[10] = test system: HT-29; assay: Induction of GCL expression in human HT-29 cells at 10 uM after 24 hrs by Western blotting method; assay type: functional; in short: as §1
[11] = test system: HT-29; assay: Induction of HO1 expression in human HT-29 cells at 10 uM after 24 hrs by Western blotting method; assay type: functional; in short: as §1
[12] = test system: HT-29; assay: Induction of NQO1 expression in human HT-29 cells at 10 uM after 2 hrs by Western blotting method; assay type: functional; in short: as §2
[13] = test system: HT-29; assay: Induction of HO1 expression in human HT-29 cells at 10 uM after 2 hrs by Western blotting method; assay type: functional; in short: as §1
[14] = test system: HT-29; assay: Induction of GCL expression in human HT-29 cells at 10 uM after 2 hrs by Western blotting method; assay type: functional; in short: as §1
[15] = test system: HT-29; assay: Induction of NQO1 expression in human HT-29 cells at 3.8 uM after 2 hrs by Western blotting method; assay type: functional; in short: as §2
[16] = test system: HT-29; assay: Induction of GCL expression in human HT-29 cells at 3.8 uM after 4 hrs by Western blotting method; assay type: functional; in short: as §1
[17] = test system: HT-29; assay: Induction of GCL expression in human HT-29 cells at 3.8 uM after 2 hrs by Western blotting method; assay type: functional; in short: as §1
[18] = test system: HT-29; assay: Induction of HO1 expression in human HT-29 cells at 3.8 uM after 4 hrs by Western blotting method; assay type: functional; in short: as §1
[19] = test system: HT-29; assay: Induction of NQO1 expression in human HT-29 cells at 3.8 uM after 6 hrs by Western blotting method; assay type: functional; in short: as §2
[20] = test system: HT-29; assay: Induction of HO1 expression in human HT-29 cells at 3.8 uM after 24 hrs by Western blotting method; assay type: functional; in short: as §1
[21] = test system: HT-29; assay: Induction of HO1 expression in human HT-29 cells at 3.8 uM after 2 hrs by Western blotting method; assay type: functional; in short: as §1
[22] = test system: HT-29; assay: Induction of NQO1 expression in human HT-29 cells at 3.8 uM after 24 hrs by Western blotting method; assay type: functional; in short: as §2
[23] = test system: HT-29; assay: Induction of HO1 expression in human HT-29 cells at 3.8 uM after 6 hrs by Western blotting method; assay type: functional; in short: as §1
[24] = test system: HT-29; assay: Induction of NQO1 expression in human HT-29 cells at 3.8 uM after 4 hrs by Western blotting method; assay type: functional; in short: as §2
[25] = test system: HT-29; assay: Induction of HO1 expression in human HT-29 cells at 1.5 uM after 24 hrs by Western blotting method; assay type: functional; in short: as §1
[26] = test system: HT-29; assay: Induction of NQO1 expression in human HT-29 cells at 1.5 uM after 6 hrs by Western blotting method; assay type: functional; in short: as §2
[27] = test system: HT-29; assay: Induction of NQO1 expression in human HT-29 cells at 1.5 uM after 4 hrs by Western blotting method; assay type: functional; in short: as §2
[28] = test system: HT-29; assay: Induction of GCL expression in human HT-29 cells at 1.5 uM after 2 hrs by Western blotting method; assay type: functional; in short: as §1
[29] = test system: HT-29; assay: Induction of HO1 expression in human HT-29 cells at 1.5 uM after 4 hrs by Western blotting method; assay type: functional; in short: as §1
[30] = test system: HT-29; assay: Induction of GCL expression in human HT-29 cells at 1.5 uM after 4 hrs by Western blotting method; assay type: functional; in short: as §1
[31] = test system: HT-29; assay: Induction of HO1 expression in human HT-29 cells at 1.5 uM after 6 hrs by Western blotting method; assay type: functional; in short: as §1
[32] = test system: HT-29; assay: Induction of NQO1 expression in human HT-29 cells at 1.5 uM after 2 hrs by Western blotting method; assay type: functional; in short: as §2
[33] = test system: HT-29; assay: Induction of GCL expression in human HT-29 cells at 1.5 uM after 6 hrs by Western blotting method; assay type: functional; in short: as §1
[34] = test system: HT-29; assay: Induction of NQO1 expression in human HT-29 cells at 1.5 uM after 24 hrs by Western blotting method; assay type: functional; in short: as §2
[35] = test system: HT-29; assay: Induction of HO1 expression in human HT-29 cells at 1.5 uM after 2 hrs by Western blotting method; assay type: functional; in short: as §1
[36] = test system: HT-29; assay: Induction of GCL expression in human HT-29 cells at 1.5 uM after 24 hrs by Western blotting method; assay type: functional; in short: as §1
[37] = test system: HT-29; assay: Induction of ROS generation in human HT-29 cells at 2.5 uM after 2 to 6 hrs by DCF-DA staining based fluorescence assay; assay type: functional, cell-based
In short: (§3)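 HT29 cells treated two days after seeding, then loaded with 50 µM DCF-DA for 15 min at 37°C. Cells trypsinized, washed and resuspended in PBS, and 30 000 cells/sample read by flow cytometry (FL-1). Expressed as % of DMSO-treated cells; […] for 1 h served as positive control. Triplicates from three independent experiments.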

[38] = test system: HT-29; assay: Induction of redox status changes in human HT-29 cells assessed as ROS content in presence of 1 mM ascorbic acid by DCF-DA staining based fluorescence assay (reference value: 64.7 +/- 2.6%)
[39] = test system: HT-29; assay: Inhibition of cell growth in human HT-29 cells assessed as mitotic index ratio in presence of 1 mM ascorbic acid (reference value: 1.08 +/- 0.04); assay type: functional
[40] = test system: HT-29; assay: Induction of ROS generation in human HT-29 cells at 2.5 uM after 3 hrs by DCF-DA staining based fluorescence assay; assay type: functional, cell-based; in short: as §3

Cc1ccc(/C=C2\S/C(=N\c3csc(-c4ccc(Cl)cc4)c3)NC2=O)cc1
fold change (FC) [1]: 1
fold change (FC) [2]: 1
fold change (FC) [3]: 2.54
fold change (FC) [4]: 1
fold change (FC) [5]: 1.86
fold change (FC) [6]: 2.59
fold change (FC) [7]: 1.6

COc1ccc(/C=C2\S/C(=N\c3csc(-c4ccc(Cl)cc4)c3)NC2=O)cc1OC
fold change (FC) [8]: 0.9
fold change (FC) [9]: 1.16
fold change (FC) [10]: 1.11
fold change (FC) [11]: 1
fold change (FC) [12]: 1.04
fold change (FC) [13]: 1
fold change (FC) [14]: 0.96

COc1ccc(/C=C2\S/C(=N\c3csc(-c4ccc(Cl)cc4)c3)NC2=O)cc1
fold change (FC) [15]: 1.16
fold change (FC) [16]: 1.49
fold change (FC) [17]: 1.22
fold change (FC) [18]: 1
fold change (FC) [19]: 0.9
fold change (FC) [20]: 1
fold change (FC) [21]: 1
fold change (FC) [22]: 0.88
fold change (FC) [23]: 1
fold change (FC) [24]: 0.87

CN(C)c1ccc(/C=C2\S/C(=N\c3csc(-c4ccc(Cl)cc4)c3)NC2=O)cc1
fold change (FC) [25]: 1
fold change (FC) [26]: 1.26
fold change (FC) [27]: 1.06
fold change (FC) [28]: 0.9
fold change (FC) [29]: 1
fold change (FC) [30]: 0.96
fold change (FC) [31]: 1
fold change (FC) [32]: 1.15
fold change (FC) [33]: 0.99
fold change (FC) [34]: 1.07
fold change (FC) [35]: 1
fold change (FC) [36]: 1.52

COc1ccc(/C=C2\S/C(=N\c3nc(-c4ccc(Cl)cc4)cs3)NC2=O)cc1
Activity [37]: inactive

CN(C)c1ccc(/C=C2\S/C(=N\c3nc(-c4ccc(Cl)cc4)cs3)NC2=O)cc1
Activity [38]: 158.8%
Ratio [39]: 0.09
Activity [40]: Active
